According to ChEMBL document CHEMBL1124042, “Synthesis and potential antipsychotic activity of 1H-imidazo[1,2-c]pyrazolo[3,4-e]pyrimidines” (J Med Chem, 1988):

Tests used:
[1] = tested on: Mus musculus; assay: Inhibition of induction of ataxia in mouse after intraperitoneal administration; format: functional; conditions: ip
[2] = tested on: Rattus norvegicus; assay: Inhibition of shelf-jump avoidance in rats after peroral administration.; format: functional
Summary of the method: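 One-way shelf-jump conditioned avoidance responding in rats. ED50 determined from at least three doses (N = 9).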

[3] = tested on: Mus musculus; assay: Inhibition of locomotor activity in mouse after intraperitoneal administration; format: functional
[4] = tested on: Rattus norvegicus; assay: Inhibition of Sidman avoidance in rats after peroral administration; format: functional; conditions: po
Summary of the method: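 Continuous (Sidman) avoidance responding in rats with oral dosing. At least three doses per drug, four animals per dose. ED50 reported ± SEM.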

[5] = molecular target: T1, Adenosine receptor A1 (Rattus norvegicus, UniProt P25099); assay: Displacement of [3H]-CHA (N6-Cyclohexyl adenosine) from adenosine A1 receptor in rat brain; format: tissue-based
T1 sequence (P25099 whole entry): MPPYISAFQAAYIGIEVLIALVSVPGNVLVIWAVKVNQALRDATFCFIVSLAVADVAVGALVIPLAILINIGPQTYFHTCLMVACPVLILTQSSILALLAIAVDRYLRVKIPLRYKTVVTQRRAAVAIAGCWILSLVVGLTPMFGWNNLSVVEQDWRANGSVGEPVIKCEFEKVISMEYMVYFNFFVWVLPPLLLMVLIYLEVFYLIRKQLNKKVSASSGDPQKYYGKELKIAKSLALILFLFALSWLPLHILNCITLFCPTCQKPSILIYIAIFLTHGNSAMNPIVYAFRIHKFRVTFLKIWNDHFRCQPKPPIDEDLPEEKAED
Summary of the method: (§1)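 Rat brain radioligand displacement binding. IC50 values (μM) were derived by nonlinear regression from four or five concentrations of compound.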

[6] = molecular target: Beta-1 adrenergic receptor (Rattus norvegicus, UniProt P18090); assay: Displacement of [3H]DHA (Dihydroalprenolol) from beta-1 adrenergic receptor in rat brain; format: tissue-based; summary of the method: as §1
Beta-1 adrenergic receptor, sequence (P18090 whole entry): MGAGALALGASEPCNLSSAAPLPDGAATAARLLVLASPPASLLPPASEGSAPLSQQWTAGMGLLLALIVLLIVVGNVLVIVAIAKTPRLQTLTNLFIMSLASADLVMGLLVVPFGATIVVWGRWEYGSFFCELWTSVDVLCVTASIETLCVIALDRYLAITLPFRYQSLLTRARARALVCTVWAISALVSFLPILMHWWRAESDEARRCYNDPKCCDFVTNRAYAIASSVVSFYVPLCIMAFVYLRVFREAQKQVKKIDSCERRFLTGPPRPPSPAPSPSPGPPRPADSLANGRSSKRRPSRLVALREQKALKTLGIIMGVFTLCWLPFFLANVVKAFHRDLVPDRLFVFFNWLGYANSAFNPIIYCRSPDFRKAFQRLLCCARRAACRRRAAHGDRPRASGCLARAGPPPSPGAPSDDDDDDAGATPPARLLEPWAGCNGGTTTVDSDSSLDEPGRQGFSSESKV

[7] = Displacement of [3H]CHA (N6-Cyclohexyl adenosine) from rat brain adenosine A1 receptor
[8] = molecular target: Beta-2 adrenergic receptor (Rattus norvegicus, UniProt P10608); assay: Displacement of [3H]DHA (Dihydroalprenolol) from beta-2 adrenergic receptor in rat brain; format: tissue-based; summary of the method: as §1
Beta-2 adrenergic receptor, sequence (P10608 whole entry): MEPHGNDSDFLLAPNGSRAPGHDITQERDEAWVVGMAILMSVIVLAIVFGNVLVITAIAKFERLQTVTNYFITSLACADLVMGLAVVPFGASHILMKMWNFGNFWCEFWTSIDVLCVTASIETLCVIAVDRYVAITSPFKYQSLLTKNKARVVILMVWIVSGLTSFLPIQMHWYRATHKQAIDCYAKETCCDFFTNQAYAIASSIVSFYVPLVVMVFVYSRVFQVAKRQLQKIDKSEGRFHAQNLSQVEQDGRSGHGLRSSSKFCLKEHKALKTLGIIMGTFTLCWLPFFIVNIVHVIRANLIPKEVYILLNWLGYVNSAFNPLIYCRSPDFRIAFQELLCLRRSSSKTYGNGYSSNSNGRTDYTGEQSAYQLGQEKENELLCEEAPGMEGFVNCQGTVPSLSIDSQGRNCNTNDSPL

[9] = molecular target: Serotonin 1 (5-HT1) receptor (Rattus norvegicus, UniProt P28564+P30940+P19327+P28565); assay: Displacement of [3H]-5-HT from serotonin-1 neurotransmitter receptor in rat brain; format: tissue-based; summary of the method: as §1
[10] = tested on: Monkey; assay: Inhibition of Sidman avoidance in squirrel monkeys after the compound administered perorally; format: functional; conditions: in Saimiri, po
Summary of the method: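 Oral dosing in squirrel monkeys trained on continuous (Sidman) avoidance responding. ED50 reported ± SEM.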

[11] = Rattus norvegicus, po, read-out: ED50
[12] = Mus musculus, ip, read-out: ED50

| Compound | ED50 [1] | ED50 [2, 11] | ED50 [3, 12] | further results |
| --- | --- | --- | --- | --- |
| CCc1nc2c(C)nn(C)c2c2nccn12 | > 100 mg/kg | 15 mg/kg | 34.2 mg/kg | – |
| CCc1cn2c(CC)nc3c(C)nn(C)c3c2n1 | > 30 mg/kg | 16 mg/kg | 20.6 mg/kg | – |
| Cc1nn(C)c2c1N=CN1CC(C)N=C21 (configuration not stated) | > 100 mg/kg | – | 49.2 mg/kg | – |
| CC1=Nc2c(C)nn(C)c2C2=NC(C)C(C)N12 (stereo in doubt; trans) | > 100 mg/kg | – | 69.1 mg/kg | – |
| CCC1=Nc2c(C)nn(C)c2C2=NCCN12 | > 100 mg/kg | 17 mg/kg | 22.8 mg/kg | ED50 [4]: 24.4 mg/kg |
| Cc1cn2c(C)nc3c(C)nn(C)c3c2n1 | > 100 mg/kg | < 32 mg/kg | 73 mg/kg | – |
| CCCn1nc(C)c2c1C1=NC(C)CN1C(C)=N2 (configuration not stated) | > 100 mg/kg | – | 37.7 mg/kg | – |
| CC1=Nc2c(C)nn(C)c2C2=NC(C)(C)CN12 | > 100 mg/kg | – | 22.7 mg/kg | ED50 [4]: 53.7 mg/kg |
| Cc1cn2c(CC(=O)O)nc3c(C)nn(C)c3c2n1 | > 100 mg/kg | > 100 mg/kg | > 100 mg/kg | – |
| Cc1nn(C)c2c1N=C(Cc1ccccc1)N1CC(C)N=C21 (configuration not stated) | > 100 mg/kg | 62 mg/kg | 21.9 mg/kg | – |
| CCn1nc(C)c2c1C1=NC(C)CN1C(C)=N2 (configuration not stated) | > 100 mg/kg | – | 25.7 mg/kg | ED50 [4]: 14.8 mg/kg |
| Cc1nn(C)c2c1N=C(C1CC1)N1CC(C)N=C21 (configuration not stated) | > 100 mg/kg | 12 mg/kg | 46.1 mg/kg | – |
| CCOC(=O)CC1=Nc2c(C)nn(C)c2C2=NC(C)CN12 (configuration not stated) | > 100 mg/kg | > 100 mg/kg | > 100 mg/kg | – |
| CCC1=Nc2c(C)nn(C)c2C2=NC(CC)CN12 (configuration not stated) | > 100 mg/kg | 32 mg/kg | 21.7 mg/kg | – |
| CC1=Nc2c(C)nn(C)c2C2=N[C@@H](C(C)C)CN12 | > 100 mg/kg | – | 57.3 mg/kg | – |
| O=C(CCCN1CCC(O)(c2ccc(Cl)cc2)CC1)c1ccc(F)cc1 [HALOPERIDOL] | > 3 mg/kg | 0.3 mg/kg | 0.27 mg/kg | ED50 [4]: 0.8 mg/kg |
| CCc1nc2c(C)nn(C)c2c2nc(C)cn12 | > 100 mg/kg | – | 36.8 mg/kg | ED50 [4]: 11.4 mg/kg |

| Compound | ED50 [1] | ED50 [2, 11] | ED50 [3, 12] | further results |
| --- | --- | --- | --- | --- |
| CC[C@@H]1CN2C(C)=Nc3c(C)nn(C)c3C2=N1 | > 100 mg/kg | 12 mg/kg | 61.1 mg/kg | – |
| CSc1ccc2c(c1)N(CCC1CCCCN1C)c1ccccc1S2 (configuration not stated) [THIORIDAZINE] | > 10 mg/kg | 5.8 mg/kg | 4.4 mg/kg | IC50 [5]: > 10 µM; IC50 [6]: > 10 µM; IC50 [7]: > 10 µM; IC50 [8]: > 10 µM; IC50 [9]: 8.7 µM; ED50 [10]: 3.9 mg/kg |
| Cc1nn(C)c2c1N=C(C(C)C)N1CC(C)N=C21 (configuration not stated) | > 100 mg/kg | 41 mg/kg | > 100 mg/kg | – |
| CCC1=Nc2c(C)nn(C)c2C2=NCC(C)N12 (configuration not stated) | > 100 mg/kg | – | 28.3 mg/kg | – |
| CCn1nc(C)c2c1C1=NCC(c3ccccc3)N1C(C)=N2 (configuration not stated) | > 100 mg/kg | > 100 mg/kg | 75.5 mg/kg | – |
| CCC1=Nc2c(C)nn(CC)c2C2=NC(C)CN12 (configuration not stated) | > 100 mg/kg | – | 27.2 mg/kg | ED50 [4]: 15.8 mg/kg |
| Cc1nn(C)c2c1nc(C)n1cc(Cc3ccccc3)nc21 | > 100 mg/kg | 86 mg/kg | 83.3 mg/kg | – |
| Cc1nn(C)c2c1N=C(c1ccccc1)N1CC(C)N=C21 (configuration not stated) | > 100 mg/kg | 65 mg/kg | 62.5 mg/kg | – |
| CC1=Nc2c(C)nn(C)c2C2=NC(C)C(C)N12 (stereo in doubt; cis) | – | – | – | ED50 [2]: 26 mg/kg; ED50 [3]: 37.8 mg/kg |
| CC1=Nc2c(C)nn(C)c2C2=NC(C)CN12 (configuration not stated) | > 100 mg/kg | – | 32.1 mg/kg | – |
| Cc1nc2c3c(nc(C)n2c1C)c(C)nn3C | > 100 mg/kg | 10 mg/kg | 39.7 mg/kg | – |
| CCc1nc2c(C)nn(C)c2c2ncc(C)n12 | > 100 mg/kg | 11 mg/kg | 35.5 mg/kg | – |
| CCc1nc2c(C)nn(C)c2c2nc(C)c(Cl)n12 | > 100 mg/kg | 100 mg/kg | > 100 mg/kg | – |
| CCC1=Nc2c(C)nn(C)c2C2=NC(C)CN12 (configuration not stated) | > 100 mg/kg | – | 21.6 mg/kg | ED50 [4]: 15.7 mg/kg |
| Cc1nn(C)c2c1N=CN1CCN=C21 | > 100 mg/kg | – | 39.3 mg/kg | – |
| CC[C@H]1CN2C(C)=Nc3c(C)nn(C)c3C2=N1 | > 100 mg/kg | 38 mg/kg | 42.8 mg/kg | – |
| CCn1nc(C)c2c1C1=NCCN1C(C)=N2 | > 100 mg/kg | – | 22.7 mg/kg | ED50 [4]: 15.3 mg/kg |
